Test results as given in ChEMBL document CHEMBL3352202 (J Med Chem, 2014).

Columns and labels:
[1] = test system: Liver microsome; assay: Half life in human liver microsomes at 0.5 uM by LC-MS/MS analysis
[2] = test system: DU-145; assay: Antiproliferative activity against human DU145 cells after 96 hrs by SRB assay; format: functional, cell-based; conditions: DU-145, 96 h
Outline: (§1)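 Prostate cancer lines were exposed to compound for 96 h, with cell growth read by sulforhodamine B staining. Results are IC50 ± SEM.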

[3] = test system: LNCaP; assay: Antiproliferative activity against human LNCAP cells after 96 hrs by SRB assay; format: functional, cell-based
Outline: as §1

[4] = Antiproliferative activity against human PC3 cells after 96 hrs by SRB assay; format: functional, cell-based; conditions: PC-3, 96 h
Outline: as §1

[5] = test system: A-375; assay: Antiproliferative activity against human A375 cells after 96 hrs by SRB assay; format: functional, cell-based; conditions: A-375, 96 h
[6] = test system: Liver microsome; assay: Half life in rat liver microsomes at 0.5 uM by LC-MS/MS analysis
[7] = Antiproliferative activity against human PPC1 cells after 96 hrs by SRB assay; format: functional, cell-based; conditions: PPC-1, 96 h
Outline: as §1

[8] = test system: Liver; assay: Half life in mouse liver microsomes at 0.5 uM by LC-MS/MS analysis
[9] = Antiproliferative activity against mouse B16-F1 cells after 96 hrs by SRB assay; format: functional, cell-based; conditions: B16-F1, 96 h
[10] = biological target: T1, Tubulin (Bos taurus) (UniProt Q6B856+Q862L2+Q862F3); assay: Inhibition of bovine brain tubulin polymerization at 5 uM for 20 mins by spectrophotometry
Outline: (§2)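 Bovine brain tubulin (0.4 mg, >97% pure) in general tubulin buffer pH 6.9 (80 mM PIPES, 2.0 mM MgCl2, 0.5 mM EGTA, 1 mM GTP) with compound at 5 or 10 μM, 37 °C. A340 was read each minute for 20 min, and percent inhibition was taken relative to vehicle.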

[11] = biological target: T1, Tubulin (Bos taurus); assay: Inhibition of bovine brain tubulin polymerization at 10 uM for 20 mins by spectrophotometry
Outline: as §2

| Compound | t1/2 [1] | IC50 [2] | IC50 [3] | IC50 [4] | IC50 [5] | t1/2 [6] | IC50 [7] | t1/2 [8] | IC50 [9] | inhibition [10] | inhibition [11] |
| --- | --- | --- | --- | --- | --- | --- | --- | --- | --- | --- | --- |
| COCOc1c(OC)cc(C(=O)c2csc(-c3ccccc3)n2)cc1OC | 7.8 min | 112 nM | 31 nM | 17 nM | 20 nM | 9.7 min | 22 nM | 4 min | 19 nM |  |  |
| COc1cc(C(=O)c2csc(Nc3ccc4[nH]ccc4c3)n2)cc(OC)c1OC |  | 24 nM | 13 nM | 12 nM | 25 nM |  | 15 nM |  | 84 nM |  |  |
| COc1cc(C(=O)c2csc(-c3ccccc3)n2)cc(OC)c1OCc1ccccc1 |  | > 10000 nM | > 10000 nM | > 10000 nM | > 10000 nM |  | > 10000 nM |  | 10600 nM |  |  |
| COc1cc(-c2cccc3[nH]c(-c4c[nH]c5ccccc45)nc23)cc(OC)c1OC |  | 4200 nM | 800 nM | 900 nM | 600 nM |  | 1300 nM |  |  |  |  |
| COc1cc(C(=O)c2csc(Nc3ccccc3)n2)cc(OC)c1OC |  | 71 nM | 28 nM | 21 nM | 28 nM |  | 43 nM |  | 65 nM |  |  |
| COc1cc(-c2cccc3[nH]c(-c4ccccc4)nc23)cc(OC)c1OC |  | 7800 nM | 2100 nM | 2400 nM |  |  | 2100 nM |  |  |  |  |
| COc1cc(C(=O)c2csc(-c3ccccc3)n2)cc(OC)c1OC |  |  |  | 21 nM |  |  | 43 nM |  | 55 nM |  |  |
| COc1cc(C(=O)c2csc(-c3ccccc3)n2)cc(OC)c1OC(=O)CCl |  | > 10000 nM | > 10000 nM | > 10000 nM | 10800 nM |  | > 10000 nM |  | 3200 nM |  |  |
| COc1cc(C(=O)c2csc(-c3ccccc3)n2)cc(OC)c1OC(=O)C(F)(F)F |  | > 10000 nM | > 10000 nM | > 10000 nM | 22200 nM |  | > 10000 nM |  | 8900 nM |  |  |
| COc1cc(C(=O)c2csc(-c3ccccc3)n2)cc(OC)c1OCCN1C(=O)c2ccccc2C1=O |  | 600 nM | 1400 nM | > 10000 nM | 3100 nM |  | 600 nM |  | 1300 nM |  |  |
| COc1cc(C(=O)c2csc(-c3ccccc3)n2)cc(OC)c1OCCN |  | 464 nM | 117 nM | 158 nM | 527 nM |  | 184 nM |  | 142 nM |  |  |
| COc1cc(C(=O)c2c[nH]c(Nc3ccccc3)n2)cc(OC)c1OC |  | > 30000 nM | > 30000 nM | > 30000 nM | > 30000 nM |  | > 30000 nM |  | > 30000 nM |  |  |
| COc1cc(-c2cccc3[nH]c(-c4n[nH]c5ccccc45)nc23)cc(OC)c1OC |  | 4000 nM | 1600 nM | 800 nM | 1100 nM |  | 1000 nM |  |  |  |  |
| COc1cc(-c2cccc3[nH]c(-c4ccc5[nH]ccc5c4)nc23)cc(OC)c1OC |  | 57 nM | 28 nM | 22 nM | 25 nM |  | 20 nM |  |  | 30% | 60% |
| COc1cc(-c2nccc3[nH]c(-c4ccc5[nH]ccc5c4)nc23)cc(OC)c1OC | 45.3 min |  | 5 nM | 6 nM | 5 nM | 30.4 min | 42 nM | 19.7 min |  | 33% | 81% |
